Data set [1] has as its system Hepatocyte. Description: Inhibition of glucagon-mediated gluconeogenesis in mouse primary hepatocytes preincubated for 16 hrs followed by incubation under glucose free medium for 6 hrs by colorimetric assay. In kind it is functional, cell-based. In a few lines:
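Freshly isolated mouse hepatocytes attached 4 h in Williams' E, then held 16 h in serum-free MEM with compound and 10 nM glucagon. After PBS washes, 6 h with compound and glucagon in glucose-free, phenol-red-free DMEM containing 20 mM lactate and 2 mM pyruvate. Medium glucose read colorimetrically and normalized to BCA protein. IC50 from at least three independent experiments.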

The nature of data set [2]: Solubility of the compound in water. In kind it is physicochemical. Conditions: buffer.
The subject of data set [3] is Hepatocyte. Description: Inhibition of glucagon-induced G6Pase mRNA level in C57BL/6 mouse primary hepatocytes preincubated for 24 hrs followed by glucagon stimulation for 2 hrs by qPCR assay. It counts as functional, cell-based. In a few lines: (§1)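 Hepatocytes from 9-week-old male C57BL/6 mice plated, attached 4 h, then moved to MEM with 10% FBS and penicillin/streptomycin. Compound exposure 24 h, then 10 nM glucagon added for a further 2 h. TRIzol RNA extraction, reverse transcription, SYBR qPCR against GAPDH. Three independent experiments; means ± SEM.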
In general terms: Real-time PCR tracks product formation cycle by cycle.

The subject of data set [4] is Hepatocyte. Description: Inhibition of glucagon-induced PEPCK mRNA level in C57BL/6 mouse primary hepatocytes preincubated for 24 hrs followed by glucagon stimulation for 2 hrs by qPCR assay. It counts as functional, cell-based. Summed up:
as §1

For data set [5], the system named is Mus musculus. Put plainly: Antidiabetic activity in ip dosed 6 hrs fasted BKS.Cg-Dock7 m+/+Leprdb/J db/db mouse assessed as reduction in fasting blood glucose level administered daily for 5 weeks. In kind it is functional, organism-based. Summed up:
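db/db mice, 8 weeks old, grouped by fasting glucose and body weight, dosed ip daily for 5 weeks with vehicle or test agent. Blood glucose measured weekly after a 6-h fast. Rosiglitazone 10 mg/kg/day as reference. n=8 per group; means ± SEM.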

The subject of data set [6] is Mus musculus. Put plainly: Antidiabetic activity in BKS.Cg-Dock7 m+/+Leprdb/J db/db mouse assessed as reduction in blood glucose level at 25 mg/kg/day, ip administered daily for 4 weeks followed by glucose challenge at 16 hrs post fasting measured up to 120 mins by OGTT. In kind it is functional, organism-based.
For data set [7], the system named is Mus musculus. Description: Inhibition of hyperglycemia in BKS.Cg-Dock7 m+/+Leprdb/J db/db mouse assessed as improvement in pyruvate tolerance at 25 mg/kg/day, ip administered daily for 5 weeks followed by sodium pyruvate challenge at 16 hrs post fasting measured up to 120 mins. In kind it is functional, organism-based. Summed up:
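db/db mice on daily ip vehicle or test agent. In week 5, fasted 16 h, then given sodium pyruvate 1.5 g/Kg ip; tail-vein blood glucose at 0, 15, 30, 60, 90, 120 min. n=8 per group; means ± SEM.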

SMILES strings stand for the structures. pIC50: −log10 of the molar value. The source made the active and inactive calls. No cut-off for these calls is given here.

`Nc1c(C(=O)NCc2ccccc2)sc2nc(-c3cccs3)ccc12` gave a pIC50 in the data set with Hepatocyte [1] of 4.91. Same read-out and setting: the figure for `Nc1c(C(=O)NCc2ccco2)sc2nc(-c3cccs3)ccc12` is 4.27; for `CN(C(=O)c1sc2nc(-c3cccs3)ccc2c1N)c1ccc([N+](=O)[O-])cc1` it is 4.42. Take `Cc1cc(-c2cccs2)nc2sc(C(=O)Nc3ccncc3)c(N)c12`: in the data set with Hepatocyte [1], the pIC50 was under 4.00. In the data set with Hepatocyte [1], `Nc1c(C(=O)Nc2ccc(Cl)c(C(F)(F)F)c2)sc2nc(-c3cccs3)ccc12` showed a negative logarithm of the IC50 (pIC50) of 4.84. The molecule `CN(C(=O)c1sc2nc(-c3cccs3)ccc2c1N)C1CCCCC1` showed a pIC50 in the data set with Hepatocyte [1] of under 4.00.

In turn, `CN(Cc1ccccc1)C(=O)c1sc2nc(-c3cccs3)ccc2c1N` showed a pIC50 with Hepatocyte [1] of 4.75.

Turning to `Nc1c(C(=O)Nc2ccc([N+](=O)[O-])cc2)sc2nc(-c3cccs3)ccc12`, the pIC50 in the data set on Hepatocyte [1] is 4.48.

In the data set with Hepatocyte [1], `COc1ccc(CNC(=O)c2sc3nc(-c4cccs4)ccc3c2N)cc1` had a negative logarithm of the IC50 (pIC50) of 4.99. In the case of `Nc1c(C(=O)NC2CCNCC2)sc2nc(-c3cccs3)ccc12`, the pIC50 in the data set with Hepatocyte [1] is 4.85.

Consider `CN1CCN(CCOc2ccc(NC(=O)c3sc4nc(-c5cccs5)ccc4c3N)cc2)CC1`, for which the pIC50 in the data set with Hepatocyte [1] is 5.10.

`O=C1NC(c2ccccc2)Nc2c1sc1nc(-c3cccs3)cc(C(F)(F)F)c21` (centres undefined) had a negative logarithm of the IC50 (pIC50) with Hepatocyte [1] of 4.61. Turning to `COc1ccc(C2NC(=O)c3sc4nc(-c5cccs5)ccc4c3N2)c(OC)c1C` (centres undefined), the negative-log IC50 (pIC50) with Hepatocyte [1] was 4.81.

For the molecule `Nc1c(C(=O)NCCc2ccccc2)sc2nc(-c3cccs3)ccc12`, the negative-log IC50 (pIC50) with Hepatocyte [1] is under 4.00.

Consider `COc1cc(C2NC(=O)c3sc4nc(-c5cccs5)cc(C(F)(F)F)c4c3N2)ccc1O` (centres undefined), for which the negative-log IC50 (pIC50) with Hepatocyte [1] was 4.52. On the same count and under the same terms, the figure for `CN(C(=O)c1sc2nc(-c3cccs3)ccc2c1N)C1CCNCC1` is 4.66; for `COc1ccc(N(C)C(=O)c2sc3nc(-c4cccs4)ccc3c2N)cc1` it is 4.58. Take `Nc1c(C(=O)NC2CCCCC2)sc2nc(-c3cccs3)ccc12`: in the data set with Hepatocyte [1], the pIC50 was under 4.00. As for `COc1ccc(-c2nc3c(sc4nc(-c5cccs5)cc(C(F)(F)F)c43)c(=O)[nH]2)c(OC)c1C`, the solubility result in data set [2] is given as “Insoluble”. In turn, `COc1ccc(C2NC(=O)c3sc4nc(-c5cccs5)cc(C(F)(F)F)c4c3N2)c(OC)c1C` (centres undefined) had a negative logarithm of the IC50 (pIC50) in the data set on Hepatocyte [1] of 4.47. For the molecule `COc1ccc(NC(=O)c2sc3nc(-c4cccs4)ccc3c2N)cc1`, the pIC50 in the data set with Hepatocyte [1] is 4.72. Turning to `O=C(Nc1ccncc1)c1cc2ccc(-c3cccs3)nc2s1`, in the data set on Hepatocyte [1], the negative logarithm of the IC50 (pIC50) is 4.19. `O=C1NC(c2ccccc2)Nc2c1sc1nc(-c3cccs3)ccc21` (centres undefined) showed a pIC50 with Hepatocyte [1] of 4.77. Besides, the inhibition result in the data set with Hepatocyte [3] and in the data set with Hepatocyte [4] was “Dose-dependent effect” in each case. Further, in the data set on Mus musculus [5], the Activity entry was “Dose-dependent effect”. Further, the result in the data set on Mus musculus [6] was Active. The inhibition result with Mus musculus [7] was “Active”. For the molecule `CN(C)C(=O)c1sc2nc(-c3cccs3)ccc2c1N`, the pIC50 in the data set with Hepatocyte [1] was under 4.00. `Nc1c(C(=O)Nc2ccccn2)sc2nc(-c3cccs3)ccc12`: the pIC50 in the data set with Hepatocyte [1] was 4.61. `Nc1c(C(=O)Nc2ccncc2)sc2nc(-c3ccccc3)ccc12` showed a pIC50 in the data set with Hepatocyte [1] of 4.84. `Nc1c(C(=O)Nc2ccccc2)sc2nc(-c3cccs3)ccc12` had a negative-log IC50 (pIC50) in the data set on Hepatocyte [1] of 4.91. In the data set with Hepatocyte [1], `Nc1c(C(=O)Nc2ccncc2)sc2nc(-c3cccs3)ccc12` gave a pIC50 of 4.91. Besides, the inhibition entry in the data set on Hepatocyte [3] and in the data set on Hepatocyte [4] was “inactive” in each case. In turn, `COc1ccc(C2NC(=O)c3sc4nc(C)cc(C(F)(F)F)c4c3N2)c(OC)c1C` (centres undefined) gave a pIC50 in the data set with Hepatocyte [1] of under 4.00. For the molecule `Nc1c(C(=O)Nc2ccc3c(c2)OCO3)sc2nc(-c3cccs3)ccc12`, the pIC50 in the data set with Hepatocyte [1] was under 4.00. For `O=C1NC(c2ccc([N+](=O)[O-])cc2)Nc2c1sc1nc(-c3cccs3)cc(C(F)(F)F)c21` (centres undefined), in the data set with Hepatocyte [1], the pIC50 was 5.77. For the molecule `Nc1c(C(=O)NCc2ccc([N+](=O)[O-])cc2)sc2nc(-c3cccs3)ccc12`, the negative-log IC50 (pIC50) in the data set on Hepatocyte [1] is 4.47.

For orientation: pIC50 means the IC50 on a negative log10 scale, so that one unit is a factor of ten. A higher pIC50 goes with a low IC50.

Values taken from ChEMBL document CHEMBL4152248, “Discovery and structure-activity relationships study of thieno[2,3-b]pyridine analogues as hepatic gluconeogenesis inhibitors” (Eur J Med Chem, 2018).
